ChEMBL document CHEMBL4732121, “Imidazo[1,2-a]quinoxalines for melanoma treatment with original mechanism of action” (Eur J Med Chem, 2021)
Active and inactive are the calls of the source. The calls are words filed in the database; no cut-off is given here.

Columns and labels:
A-375 [1] = test: Antitumor activity against human A-375 cells xenografted in Balb/c nude mouse assessed as vascularization at 25 mg/kg, ip administered 3 times a week for 3 weeks measured post last dose by trichrome staining based histopathological analysis; type: functional, organism-based
Summary of the method: (§1)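 Balb/c nude mice given 10×10^6 A375 cells in PBS subcutaneously in the right flank under isoflurane. Groups of 6-12 allocated on Day 14 at 110-130 mm^3 mean tumor volume; dosed ip for three weeks. Drug in DMSO/Tween 80 (1:1) diluted with saline; vehicle DMSO/Tween 80/saline (1:1:8). Tumors fixed in buffered 3.7% formalin and read blind by a veterinary pathologist after mid-sagittal section.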

A-375 [2] = test: Antiproliferative activity against human A-375 cells assessed as reduction in cell viability measured after 96 hrs by MTT assay; type: functional, cell-based; settings: Homo sapiens, A-375, 96 h
Summary of the method: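 A375 cells in RPMI-1640 with 10% heat-inactivated FBS, 2 mM L-glutamine and antibiotics, 37°C, 5% CO₂. Seeded at 5000 cells/well and attached overnight, then exposed to 10⁻⁵–3.2.10⁻⁹ M in 0.15% DMSO/medium for 96 h. MTT at 0.5 mg/ml final for 4 h, formazan dissolved in 10% SDS/0.01 M HCl, OD 570 nm. At least three experiments in triplicate; IC50 from sigmoidal dose–response curves.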

[3] = Toxicity in Balb/c nude mouse xenografted with human A-375 cells assessed as change in body weight at 30 mg/kg, ip administered 5 times a week for 3 weeks; type: organism-based; settings: in vivo, 504 h
A-375 [4] = test: Antitumor activity against human A-375 cells xenografted in Balb/c nude mouse assessed as change in tumor stroma at 75 mg/kg, ip administered 3 times a week during first week and twice a week for next 2 weeks measured post last dose by trichrome staining based histopathological analysis; type: functional, organism-based; settings: time 3.0 weeks; summary of the method: as §1
[5] = Toxicity in Balb/c nude mouse xenografted with human A-375 cells assessed as morbidity at 75 mg/kg, ip administered 3 times a week during first week and twice a week for 2 week; type: organism-based; settings: in vivo, 504 h, time 3 weeks
Summary of the method: (§2)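 Balb/c nude mice inoculated s.c. in right flank with 10×10^6 A375 cells in PBS under isoflurane; dosing started once mean tumor volume reached 110-130 mm3, groups allocated Day 14. IP dosing for three weeks; vehicle DMSO/Tween 80 (vol/vol) plus injectable saline (8 vol), solutions made daily. Body weight followed during treatment; gross pathology at study termination; n = 4 mice per group reported.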

A-375 [6] = test: Antitumor activity against human A-375 cells xenografted in Balb/c nude mouse assessed as reduction in mitotic index at 25 mg/kg, ip administered 3 times a week for 3 weeks measured post last dose; type: functional, organism-based; summary of the method: as §1
A-375 [7] = test: Antitumor activity against human A-375 cells xenografted in Balb/c nude mouse assessed as vascularization at 30 mg/kg, ip administered 5 times a week for 3 weeks measured post last dose by trichrome staining based histopathological analysis; type: functional, organism-based; summary of the method: as §1
A-375 [8] = test: Antitumor activity against human A-375 cells xenografted in Balb/c nude mouse assessed as reduction in tumor size at 30 mg/kg, ip administered 5 times a week for 3 weeks by caliper method; type: functional, organism-based; summary of the method: as §1
[9] = Toxicity in Balb/c nude mouse xenografted with human A-375 cells assessed as effect on liver pathology at 75 mg/kg, ip administered 3 times a week during first week and twice a week for 2 week measured post last dose by pathological analysis; type: organism-based; settings: in vivo, 504 h, time 3 weeks; summary of the method: as §2
A2058 = test: Antiproliferative activity against human A2058 cells assessed as reduction in cell viability measured after 96 hrs by MTT assay; type: functional, cell-based; settings: A2058, 96 h
[10] = Toxicity in Balb/c nude mouse xenografted with human A-375 cells assessed as reduction in body weight at 75 mg/kg, ip administered 3 times a week during first week and twice a week for 2 week; type: organism-based; settings: in vivo, 504 h, time 3 weeks; summary of the method: as §2
A-375 [11] = test: Antitumor activity against human A-375 cells xenografted in Balb/c nude mouse assessed as reduction in tumor weight at 25 mg/kg, ip administered 3 times a week for 3 weeks measured post last dose; type: functional, organism-based; summary of the method: as §1
A-375 [12] = test: Antitumor activity against human A-375 cells xenografted in Balb/c nude mouse assessed as vascularization at 75 mg/kg, ip administered 3 times a week during first week and twice a week for next 2 weeks measured post last dose by trichrome staining based histopathological analysis; type: functional, organism-based; settings: time 3.0 weeks; summary of the method: as §1
A-375 [13] = test: Antitumor activity against human A-375 cells xenografted in Balb/c nude mouse assessed as reduction in tumor size at 75 mg/kg, ip administered 3 times a week during first week and twice a week for 2 week by caliper method relative to control; type: functional; design: scale not given: the % may be the effect or the level left; settings: time 3 weeks; summary of the method: as §1
A-375 [14] = test: Antitumor activity against human A-375 cells xenografted in Balb/c nude mouse assessed as reduction in mitotic index at 30 mg/kg, ip administered 5 times a week for 3 weeks measured post last dose; type: functional, organism-based; summary of the method: as §1
A-375 [15] = test: Antitumor activity against human A-375 cells xenografted in Balb/c nude mouse assessed as reduction in tumor size at 25 mg/kg, ip administered 3 times a week for 3 weeks by caliper method relative to control; type: functional; design: scale not given: the % may be the effect or the level left; summary of the method: as §1
[16] = Toxicity in Balb/c nude mouse xenografted with human A-375 cells assessed as effect on pancreas pathology at 75 mg/kg, ip administered 3 times a week during first week and twice a week for 2 week measured post last dose by pathological analysis; type: organism-based; settings: in vivo, 504 h, time 3 weeks; summary of the method: as §2
[17] = Toxicity in Balb/c nude mouse xenografted with human A-375 cells assessed as mortality at 75 mg/kg, ip administered 3 times a week during first week and twice a week for 2 week; type: organism-based; settings: in vivo, 504 h, time 3 weeks; summary of the method: as §2
[18] = Toxicity in Balb/c nude mouse xenografted with human A-375 cells assessed as effect on gut pathology at 75 mg/kg, ip administered 3 times a week during first week and twice a week for 2 week measured post last dose by pathological analysis; type: organism-based; settings: in vivo, 504 h, time 3 weeks; summary of the method: as §2
A-375 [19] = test: Antitumor activity against human A-375 cells xenografted in Balb/c nude mouse assessed as reduction in tumor weight at 30 mg/kg, ip administered 5 times a week for 3 weeks measured post last dose; type: functional, organism-based; summary of the method: as §1
A-375 [20] = test: Antitumor activity against human A-375 cells xenografted in Balb/c nude mouse assessed as change in tumor inflammation at 30 mg/kg, ip administered 5 times a week for 3 weeks measured post last dose by trichrome staining based histopathological analysis; type: functional, organism-based; summary of the method: as §1
A-375 [21] = test: Antitumor activity against human A-375 cells xenografted in Balb/c nude mouse assessed as change in tumor inflammation at 75 mg/kg, ip administered 3 times a week during first week and twice a week for next 2 weeks measured post last dose by trichrome staining based histopathological analysis; type: functional, organism-based; settings: time 3.0 weeks; summary of the method: as §1
[22] = Inhibition of pig brain tubulin polymerization at 5 uM measured after 45 mins by turbidimetry based spectrophotometric method relative to control; type: tissue-based, Sus scrofa; settings: 0.75 h
IPC-298 = test: Antiproliferative activity against human IPC-298 cells assessed as reduction in cell viability measured after 96 hrs by MTT assay; type: functional, cell-based; settings: IPC-298, 96 h
A-375 [23] = test: Antitumor activity against human A-375 cells xenografted in Balb/c nude mouse assessed as reduction in cell invasion at 25 mg/kg, ip administered 3 times a week for 3 weeks measured post last dose; type: functional, organism-based; summary of the method: as §1
[24] = Toxicity in Balb/c nude mouse xenografted with human A-375 cells assessed as adverse effect at 30 mg/kg, ip administered 5 times a week for 3 weeks; type: organism-based; settings: in vivo, 504 h
MeWo = test: Antiproliferative activity against human MeWo cells assessed as reduction in cell viability measured after 96 hrs by MTT assay; type: functional, cell-based

In the case of CNc1nc2ccccc2n2c(-c3ccc(O)c(O)c3)cnc12, the Activity (A-375 [1]) is reported as “inactive”, the IC50 (A-375 [2]) is reported as 3 nM and the Activity [3] is reported as “Non-Toxic”. For the same molecule, the Activity (A-375 [4]) was “inactive”, the Activity [5] was “Toxic” and the Activity (A-375 [6]) was “Active”. The Activity (A-375 [7]) was “inactive”, the Activity (A-375 [8]) was “Active” and the Activity [9] was “Toxic”. For the same molecule, the IC50 (A2058) was 4 nM, the Activity [10] was “Toxic” and the Activity (A-375 [11]) was “Active”. For the same molecule, the Activity (A-375 [12]) was “inactive”, the Activity (A-375 [13]) was 80% and the Activity (A-375 [14]) was “Active”. For the same molecule, the Activity (A-375 [15]) was 50%, the Activity [16] was “Toxic” and the Activity [17] was “Toxic”. The Activity [18] was “Toxic”, the Activity (A-375 [19]) was “Active” and the Activity (A-375 [20]) was “inactive”. For the same molecule, the Activity (A-375 [21]) was “inactive”, the “inhibition (INH)” value [22] was “Not Active” and the IC50 (IPC-298) was 40 nM. For the same molecule, the Activity (A-375 [23]) was “Active”, the Activity [24] was “Non-Toxic” and the IC50 (MeWo) was 3 nM.
